An excerpt weighted towards active compounds, which were near 3.7% of everything screened.
Kir21 inh: blocks the mouse Kir2.1 inward-rectifier potassium channel; 310,000 compounds, 0.85% hits; HEK293-Kir2.1, FluxOR thallium flux fluorescence; hits give low values; B-score at 10 µM; AID 1672;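 active = fluorescence ratio B-score at or below minus 3 SD of library scores, with starting-brightness B-score within 2 SD, cut at about -4.2 in these data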;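 note: channel flux triggered by added potassium and thallium sulfate stimulus; B-score of peak minus minimum fluorescence over baseline after thallium stimulus; more negative B-score means stronger Kir2.1 block with less thallium influx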
hERG rescue: shields human hERG channel from block by proarrhythmic agents | CHO-hERG, FluxOR thallium flux, dofetilide IC70 present | Q12809 | 310,000 compounds, 0.51% hits | AID 1511 | activation (rescue from dofetilide block), less the hit threshold, % at 10 µM;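 active = activation above the mean of controls blocked by dofetilide plus 5 SD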;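 note: thallium influx through hERG after potassium depolarization seen as dye fluorescence rise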
Target sequence (Q12809 whole entry, looked up): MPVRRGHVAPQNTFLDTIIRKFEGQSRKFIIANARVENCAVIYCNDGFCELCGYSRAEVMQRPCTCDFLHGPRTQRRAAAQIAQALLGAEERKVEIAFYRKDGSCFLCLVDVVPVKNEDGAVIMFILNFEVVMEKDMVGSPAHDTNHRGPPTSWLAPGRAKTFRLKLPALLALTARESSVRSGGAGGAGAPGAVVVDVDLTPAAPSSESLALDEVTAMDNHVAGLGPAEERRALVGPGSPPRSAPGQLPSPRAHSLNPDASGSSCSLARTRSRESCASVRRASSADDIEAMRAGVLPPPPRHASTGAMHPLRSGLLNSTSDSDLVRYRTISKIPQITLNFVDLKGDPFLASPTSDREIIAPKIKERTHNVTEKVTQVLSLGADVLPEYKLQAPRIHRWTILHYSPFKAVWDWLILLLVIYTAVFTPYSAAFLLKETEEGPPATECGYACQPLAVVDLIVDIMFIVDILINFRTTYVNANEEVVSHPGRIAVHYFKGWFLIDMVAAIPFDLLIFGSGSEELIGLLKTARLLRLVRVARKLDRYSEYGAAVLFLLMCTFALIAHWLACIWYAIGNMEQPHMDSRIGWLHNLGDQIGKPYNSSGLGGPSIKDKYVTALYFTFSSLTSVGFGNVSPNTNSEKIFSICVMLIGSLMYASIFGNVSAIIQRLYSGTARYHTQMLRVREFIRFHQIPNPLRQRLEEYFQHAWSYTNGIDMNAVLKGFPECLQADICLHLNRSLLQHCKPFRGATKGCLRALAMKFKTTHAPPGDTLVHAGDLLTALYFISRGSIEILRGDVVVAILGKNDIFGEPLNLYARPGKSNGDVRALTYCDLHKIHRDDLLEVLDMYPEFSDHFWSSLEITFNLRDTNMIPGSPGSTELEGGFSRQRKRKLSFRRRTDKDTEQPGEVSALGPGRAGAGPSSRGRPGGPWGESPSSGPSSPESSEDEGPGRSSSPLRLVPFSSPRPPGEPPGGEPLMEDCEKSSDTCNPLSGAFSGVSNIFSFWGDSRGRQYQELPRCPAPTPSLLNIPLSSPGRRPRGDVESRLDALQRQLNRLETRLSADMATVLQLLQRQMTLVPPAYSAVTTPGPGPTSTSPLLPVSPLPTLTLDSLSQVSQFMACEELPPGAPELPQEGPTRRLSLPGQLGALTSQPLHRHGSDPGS
KCNK9 block: blocks the human KCNK9 two-pore domain potassium channel | Q9NPC2 | HEK293 KCNK9, FluxOR thallium flux fluorescence; hits give low values | B-score at 10 µM | 310,000 compounds, 1.2% hits | AID 488922;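 active = ratio B-score over 3 SD below the library mean, with starting fluorescence within 5 SD of its mean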;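 note: negative B-score means less thallium flux so channel inhibition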
KCNK3 inh: human KCNK3 channel inhibition, primary screen | O14649 | B-score at 10 µM | AID 602410 | CHO-KCNK3 thallium flux, FluxOR fluorescence; hits give low values | 340,000 compounds, 0.84% hits;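 active = B-score under library mean minus 4 SD, starting fluorescence ratio at most library mean plus 5 SD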;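 note: more negative B-score means stronger inhibition of thallium flux through KCNK3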
KCNQ1 block: human KCNQ1 channel inhibition; CHO-K1 KCNQ1, FluxOR thallium flux fluorescence; hits give high values; B-score at 10 µM; 310,000 compounds, 1.3% hits; AID 2642;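 active = compounds whose thallium flux B-score, printed positive for inhibition, exceeds three library SD while starting fluorescence stays within three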;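 note: channel opened by potassium depolarization with thallium stimulus after 20 min compound exposure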
KCNQ1 act: potentiates or activates the human KCNQ1 potassium channel | P51787 | CHO-K1 KCNQ1, thallium flux FluxOR fluorescence; hits give high values | B-score at 10 µM | 310,000 compounds, 0.35% hits | AID 2648;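 active = fluorescence ratio B-score, a plate-corrected score, at least three library SD, with initial intensity B-score within 5 SD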
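System: Stable KCNQ1 CHO-K1 line | Incubation: 90 min dye loading and 20 min compound exposure, both at room temperature | Measure: Ratio B score | Medium: Assay buffer for compound exposure, DMSO matched across wells | Compound dosing: Single-concentration screen | Probe or stimulus: K+/Tl+ depolarizing stimulus | Measured by: Kinetic FluxOR fluorescence, 10 s baseline plus 110 s post-stimulus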
KCNK9 inh conf: confirmation of human KCNK9 potassium channel inhibitors; shares compounds with KCNK9 block; HEK293 KCNK9 cells, FluxOR thallium flux fluorescence; inhibition, % at 10 µM; 4,900 compounds, 43% hits;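 active = thallium signal inhibited by more than 5 SD of the compound-free buffer control wells, on both duplicate plates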;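 note: 0% = assay buffer control wells without compound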
Kir21 sel: tests whether KCNK9 modulators also affect mouse Kir2.1; shares compounds with KCNK9 block; Kir2.1 cells, FluxOR thallium flux fluorescence; 4,900 compounds, 4% hits; AID 492993; inhibition, % at 10 µM;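 active = thallium signal drop more than 5 SD beyond the mean of the no-compound control wells, seen in both duplicate plates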;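 note: signal is fluorescence rise after thallium addition divided by baseline fluorescence; plate controls were assay buffer only for no effect and full block by chlorpromazine control for full effect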
KCNK9 uninduced: second check of KCNK9 modulator effects in non-induced HEK293 cells; FluxOR thallium flux; inhibition, % at 10 µM; AID 492997; shares compounds with KCNK9 block; 4,900 compounds, 40% hits;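 active = thallium signal drop beyond 5 SD of the untreated control mean, on both duplicate plates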;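 note: plate controls were buffer only IC0 wells for no effect and SID17386958 at its maximal inhibitory level for full effect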
* marks the source's active call; other numbers are inactive results; i = inactive; x = no result given.

SMILES	Kir21 inh	hERG rescue	KCNK9 block	KCNK3 inh	KCNQ1 block	KCNQ1 act	KCNK9 inh conf	Kir21 sel	KCNK9 uninduced
CCN(C(=O)C1CCCN(c2nc(-c3ccc(OC)cc3)no2)C1)c1ccccc1F (stereo not drawn)	0	-11.5	i	i	i	i	i	i	i
Cc1ccc(S(=O)(=O)Oc2ccc(/C=C3\C(=N)N4N=C(S(C)(=O)=O)SC4=NC3=O)cc2)cc1	0.05	-12.0	i	i	i	i	i	i	i
COc1ccc(Cn2nc(-c3ccccc3)c(N3CCCCC3)cc2=O)cc1	-1.36	-15.1	-16.5*	i	7*	i	i	i	28.0%*
CCC(C)NC(=S)N1CCN(C)CC1 (stereo not drawn)	-1.16	-9.6	i	x	i	i	x	x	x
O=C(O)c1ccccc1C(=O)N1N=C(c2ccccc2)CC1c1ccccc1O (stereo not drawn)	0.02	-9.8	-8.34*	i	i	i	42.0%*	i	i
COc1ccc(OCC(=O)Nc2c3c(nn2C(C)(C)C)CSC3)cc1	-1.19	-13.8	-13.7*	i	i	i	57.0%*	i	24.0%*
CSCCC(C(=O)OCC(=O)c1ccc(C)c(C)c1)N1C(=O)c2cc(Cl)c(Cl)cc2C1=O (stereo not drawn)	1.67	-14.0	i	i	i	i	i	i	i
COc1cccc(C(=O)NC(=S)Nc2ccc3c4c(cccc24)CC3)c1	0.6	-5.8	i	i	i	i	i	i	i
O=C(OCC(=O)N1CCc2ccccc21)c1c2c(nc3ccccc13)CCCC2	-2.57	-5.1	-13.3*	i	i	i	53.0%*	i	i
Cc1noc(C)c1COc1ccccc1C(=O)NCCOc1ccccc1F	x	x	x	i	x	x	x	x	x
COc1ccc(OC)c(NC(=O)CN(C)CC(=O)Nc2ccccc2Cl)c1	0.34	0.3	i	i	i	i	x	x	x
O=C(O)c1cc(Br)ccc1NS(=O)(=O)c1cccc2nsnc12	1.22	-9.6	i	i	i	i	x	x	x
Cc1ccccc1CCN1CCCC(CN(C)CC(C)(C)C)C1 (stereo not drawn)	-0.31	-10.3	i	i	i	i	x	x	x
CC1=CC2=NC(=O)/C(=C\c3cccn3CCOc3cc(C)ccc3C)C(=N)N2O1	-1.3	-10.5	-8.8*	i	i	i	66.5%*	i	29.0%*
CC(=O)c1cccc(-n2c(CCC(=O)O)ccc2-c2ccc(C)cc2)c1	0.75	1.9	-15.4*	i	i	i	i	i	i
COc1ccc(-n2c(Cc3cccn3C)nnc2SCC(=O)Nc2cccc(Cl)c2)cc1	1.78	-3.5	i	i	i	i	i	i	i
Cc1ccc(O)c(C(=O)c2cc(C(=O)NCCc3ccccc3)c(=O)n(CCc3ccccc3)c2)c1	-0.15	-22.7	i	i	6*	i	i	i	i
COc1ccc(C)cc1N(C(=O)c1ccccc1F)c1nc2ccccc2s1	-1.84	-13.0	-9.73*	i	i	i	45.5%*	i	36.0%*
O=C(COC(=O)CNC(=O)C1CCCCC1)Nc1cc(C(F)(F)F)ccc1Cl	x	x	x	i	x	x	x	x	x
Cc1ccc(OCCC(=O)NNC(=O)c2ccc(Br)cc2)cc1	x	x	x	i	x	x	x	x	x
CCCCn1c(N)c(N(CC(C)C)C(=O)COc2cc(C)ccc2Cl)c(=O)[nH]c1=O	x	x	x	i	x	x	x	x	x
N#Cc1cc2c(nc1SCc1ccccc1)CCCCC2	0.95	-8.3	i	i	i	i	x	x	x
